In ChEMBL document CHEMBL3994613, “Diaryltriazenes as antibacterial agents against methicillin resistant Staphylococcus aureus (MRSA) and Mycobacterium smegmatis” (Eur J Med Chem, 2017):
≈ marks a conversion by molar mass, not a printed value.

How the values were obtained:
[1] = system: Bacillus subtilis; test: Bactericidal activity against Bacillus subtilis ATCC 6051 after 18 to 20 hrs by broth microdilution method; type: functional
[2] = system: Escherichia coli; test: Antibacterial activity against N43 CGSC 5583 knock out Escherichia coli after 18 to 20 hrs by microdilution method; type: functional
In short: (§1)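 Broth microdilution per EUCAST in LB broth. Inoculum from 20–24 h colonies by CLSI direct colony suspension (LB agar for E. coli), final 2×10^4 CFU/mL. Read after 18–20 h aerobic incubation at 37 °C on plate reader, at least one duplicate.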

[3] = system: Mycolicibacterium smegmatis; test: Bactericidal activity against Mycobacterium smegmatis MC2 155 after 96 hrs by microdilution method; type: functional; settings: str. MC2 155, 96 h
In short: (§2)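 Microdilution in TSB broth. Inoculum from colonies grown 96 h on TSA, final 1×10^5 CFU/mL, aerobic 94–98 h at 37 °C, growth read on a plate reader, at least duplicate.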

[4] = system: Acinetobacter baumannii; test: Antibacterial activity against Acinetobacter baumannii ATCC 19606 after 18 to 20 hrs by broth microdilution method; type: functional; settings: ATCC 19606 = CIP 70.34 = JCM 6841
In short: (§3)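 Broth microdilution per EUCAST in TSB broth. Inoculum prepared by CLSI direct colony suspension from 20–24 h TSA colonies, final 3×10^4 CFU/mL. Aerobic incubation for 18–20 h at 37 °C, growth read on plate reader, at least one duplicate.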

[5] = system: Streptococcus pneumoniae; test: Antibacterial activity against Streptococcus pneumoniae R6 after 18 to 20 hrs by broth microdilution method; type: functional
In short: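 Broth microdilution per EUCAST in BHI broth. Inoculum from colonies on BHI agar with 5% sheep blood, final 5×10^4 CFU/mL. Read after 18–20 h anaerobic incubation at 37 °C.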

[6] = system: Staphylococcus aureus; test: Bactericidal activity against methicillin-resistant Staphylococcus aureus 1653 after 18 to 20 hrs by broth microdilution method; type: functional
In short: (§4)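 EUCAST broth microdilution in LB broth. Inoculum from 20–24 h colonies on 5% sheep blood BHI agar, final 3×10^4 CFU/mL, 18–20 h aerobic at 37 °C, plate reader, at least duplicate.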

[7] = system: Escherichia coli; test: Antibacterial activity against Escherichia coli D22 after 18 to 20 hrs by microdilution method; type: functional; in short: as §1
[8] = system: Staphylococcus aureus; test: Bactericidal activity against methicillin-resistant Staphylococcus aureus USA300 after 18 to 20 hrs by microdilution method; type: functional
In short: (§5)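 EUCAST broth microdilution in LB broth. Inoculum prepared by direct colony suspension from 20–24 h LB agar (E. coli DH10β) or 5% sheep blood BHI agar (MRSA USA300) growth. Final inoculum 2×10^4 CFU/mL, 18–20 h aerobic at 37 °C, growth read on a plate reader, at least duplicate.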

[9] = system: Acinetobacter baumannii; test: Antibacterial activity against Acinetobacter baumannii ATCC BAA-1605 after 18 to 20 hrs by broth microdilution method; type: functional; in short: as §3
[10] = system: Saccharomyces cerevisiae; test: Antibacterial activity against Saccharomyces cerevisiae after 18 to 20 hrs by microdilution method
In short: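 Microdilution in YEP broth against wild-type yeast grown on YEP agar. Final inoculum 1×10^5 CFU/mL. Read after 18–20 h aerobic incubation at 30 °C on plate reader, at least one duplicate.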

[11] = Solubility of the compound in water; type: physicochemical; settings: buffer
[12] = system: Staphylococcus aureus; test: Antibacterial activity against methicillin-resistant Staphylococcus aureus 1653 after 18 to 20 hrs by broth microdilution method; type: functional; in short: as §4
[13] = system: Streptococcus pneumoniae; test: Bactericidal activity against Streptococcus pneumoniae R6 after 18 to 20 hrs by broth microdilution method; type: functional
[14] = system: Bacillus subtilis; test: Antibacterial activity against Bacillus subtilis ATCC 6051 after 18 to 20 hrs by broth microdilution method; type: functional; in short: as §1
[15] = system: Enterococcus faecalis; test: Antibacterial activity against vancomycin resistant Enterococcus faecalis 501 after 18 to 20 hrs by broth microdilution method; type: functional
In short: (§6)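 EUCAST microdilution in BHI broth. Inoculum from 20–24 h colonies on 5% sheep blood BHI agar, final 3×10^4 CFU/mL, 18–20 h aerobic at 37 °C, plate reader, at least duplicate.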

[16] = system: Klebsiella pneumoniae; test: Antibacterial activity against Klebsiella pneumoniae ATCC 13882 after 18 to 20 hrs by broth microdilution method; type: functional; in short: as §3
[17] = system: Pseudomonas aeruginosa; test: Antibacterial activity against Pseudomonas aeruginosa PA0001 after 18 to 20 hrs by broth microdilution method; type: functional
In short: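 EUCAST broth microdilution in LB broth. Inoculum from 20–24 h LB agar colonies (CLSI direct colony suspension), final 3×10^4 CFU/mL. Aerobic incubation 18–20 h at 37 °C, plate-reader read-out, at least one duplicate.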

[18] = system: Staphylococcus aureus; test: Induction of membrane integrity impairment in Staphylococcus aureus USA300 assessed as cells with intact membrane at 2 ug/ml measured after 30 mins by Baclight assay relative to control; type: functional
In short: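 LIVE/DEAD BacLight fluorescence assay. Dye was then added and incubated 15 min in the dark at room temperature. Intact membrane % came from a live/dead (isopropanol-killed) standard curve, at least triplicate, mean±SD.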

[19] = Stability of the compound in organic solvent; type: physicochemical
[20] = system: Staphylococcus aureus; test: Antibacterial activity against methicillin-resistant Staphylococcus aureus USA300 after 18 to 20 hrs by microdilution method; type: functional; in short: as §5
[21] = Stability of the compound in water; type: physicochemical; settings: buffer
[22] = system: Mycolicibacterium smegmatis; test: Antimycobacterial activity against Mycobacterium smegmatis MC2 155 after 94 to 98 hrs by microdilution method; type: functional; settings: str. MC2 155; in short: as §2
[23] = system: Klebsiella pneumoniae; test: Antibacterial activity against Klebsiella pneumoniae ATCC 700603 after 18 to 20 hrs by broth microdilution method; type: functional; in short: as §3
[24] = system: Escherichia coli; test: Antibacterial activity against Escherichia coli DH10beta harboring pHuLUC3 after 18 to 20 hrs by microdilution method; type: functional; in short: as §5
[25] = Stability of the compound in solid state; type: physicochemical
[26] = system: Enterococcus faecalis; test: Bactericidal activity against vancomycin resistant Enterococcus faecalis 501 after 18 to 20 hrs by broth microdilution method; type: functional; in short: as §6
[27] = system: Escherichia coli; test: Bactericidal activity against Escherichia coli D22 after 18 to 20 hrs by microdilution method; type: functional
[28] = system: Staphylococcus aureus; test: Induction of membrane integrity impairment in Staphylococcus aureus USA300 assessed as cells with intact membrane at 8 ug/ml measured after 30 mins by Baclight assay relative to control; type: functional
In short: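 LIVE/DEAD BacLight fluorescence assay. Live cells in 0.85% NaCl at OD600 0.2 were exposed to compound in DMSO for 30 min at 37 °C. Dye was then added and incubated 15 min in the dark at room temperature. Fluorescence read at ex 485 nm, em 530/630 nm. Intact membrane % came from a live/dead (isopropanol-killed) standard curve, at least triplicate, mean±SD.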

[29] = system: Escherichia coli; test: Bactericidal activity against Escherichia coli DH10beta harboring pHuLUC3 after 18 to 20 hrs by microdilution method; type: functional; in short: as §5
[30] = system: Mycolicibacterium smegmatis; test: Antimycobacterial activity against Mycobacterium smegmatis MC2 155 after 3 days by broth macrodilution method; type: functional; settings: str. MC2 155, 72 h

| Structure (SMILES) | MBC [1] [µg/mL] | MIC [2] [µg/mL] | MBC [3] [µg/mL] | MIC [4] [µg/mL] | MIC [5] [µg/mL] | MBC [6] [µg/mL] | MIC [7] [µg/mL] | MBC [8] [µg/mL] | MIC [9] [µg/mL] | MIC [10] [µg/mL] | solubility [11] | MIC [12] [µg/mL] | MBC [13] [µg/mL] | MIC [14] [µg/mL] | Stability [19] | MIC [20] [µg/mL] | Stability [21] | MIC [22] [µg/mL] | MIC [24] [µg/mL] | Stability [25] | other results |
| --- | --- | --- | --- | --- | --- | --- | --- | --- | --- | --- | --- | --- | --- | --- | --- | --- | --- | --- | --- | --- | --- |
| O=C(c1ccccc1F)N(/N=N/c1ccc([N+](=O)[O-])cc1C(F)(F)F)c1ccc([N+](=O)[O-])cc1C(F)(F)F | > 64 | > 128 | 128 (≈ 235 µM) | > 128 | 0.5 (≈ 0.917 µM) | 4 (≈ 7.34 µM) | > 128 | 0.5 (≈ 0.917 µM) | > 128 | > 128 | Soluble | 0.5 (≈ 0.917 µM) | 1 (≈ 1.83 µM) | 2 (≈ 3.67 µM) | Stable | 0.25 (≈ 0.458 µM) | Stable | 16 (≈ 29.3 µM) | > 128 | Stable | MIC [15]: > 128 µg/mL; MIC [16]: > 128 µg/mL; MIC [17]: > 128 µg/mL; Cells with intact membrane [18]: 103.8%; MIC [23]: > 128 µg/mL |
| FC(F)(F)c1cc(Cl)ccc1/N=N/Nc1ccc(Cl)cc1C(F)(F)F | 32 (≈ 79.6 µM) | > 128 | 128 (≈ 318 µM) | > 128 | 0.5 (≈ 1.24 µM) | 1 (≈ 2.49 µM) | 2 (≈ 4.97 µM) | 1 (≈ 2.49 µM) | > 128 | > 128 | Soluble | 1 (≈ 2.49 µM) | 1 (≈ 2.49 µM) | 1 (≈ 2.49 µM) | Stable | 1 to 128 (≈ 2.49 to 318 µM) | Stable | 8 (≈ 19.9 µM) | > 128 | Stable | MBC [26]: > 128 µg/mL; MIC [15]: 2 µg/mL (≈ 4.97 µM); MIC [16]: > 128 µg/mL; MIC [17]: > 128 µg/mL; Cells with intact membrane [18]: 31.2%; MIC [23]: > 128 µg/mL; MBC [27]: > 128 µg/mL |
| O=[N+]([O-])c1ccc(/N=N/Nc2ccc([N+](=O)[O-])cc2Cl)c(Cl)c1 |  |  |  |  |  |  |  | 4 (≈ 11.2 µM) |  | > 128 |  |  |  |  |  | 2 (≈ 5.62 µM) |  | > 128 | > 128 |  | Activity [28]: 64.6% |
| CC(=O)N(/N=N/c1ccc([N+](=O)[O-])cc1C(F)(F)F)c1ccc([N+](=O)[O-])cc1C(F)(F)F | 4 (≈ 8.6 µM) | > 128 | 128 (≈ 275 µM) | > 128 | 0.06 (≈ 0.129 µM) | 0.5 (≈ 1.07 µM) | 1 (≈ 2.15 µM) | 0.25 (≈ 0.537 µM) | > 128 | > 128 | Soluble | 0.25 (≈ 0.537 µM) | 0.5 (≈ 1.07 µM) | 0.125 (≈ 0.269 µM) | Stable | 0.25 (≈ 0.537 µM) | Stable | 16 (≈ 34.4 µM) | 64 (≈ 138 µM) | Stable | MBC [26]: > 128 µg/mL; MIC [15]: 4 µg/mL (≈ 8.6 µM); MIC [16]: > 128 µg/mL; MIC [17]: > 128 µg/mL; Cells with intact membrane [18]: 103%; MIC [23]: > 128 µg/mL; MBC [29]: > 128 µg/mL; MBC [27]: > 128 µg/mL |
| O=C(c1ccccc1)N(/N=N/c1ccc([N+](=O)[O-])cc1C(F)(F)F)c1ccc([N+](=O)[O-])cc1C(F)(F)F | 16 (≈ 30.3 µM) | > 128 | > 128 | > 128 | 0.5 (≈ 0.948 µM) | 1 (≈ 1.9 µM) | > 128 | 0.5 to 2 (≈ 0.948 to 3.79 µM) | > 128 | > 128 | Soluble | 0.5 (≈ 0.948 µM) | 1 (≈ 1.9 µM) | 0.5 (≈ 0.948 µM) | Stable | 0.5 to 2 (≈ 0.948 to 3.79 µM) | Stable | 32 (≈ 60.7 µM) | ≥ 128 | Stable | MIC [15]: > 128 µg/mL; MIC [16]: > 128 µg/mL; MIC [17]: > 128 µg/mL; Cells with intact membrane [18]: 95.8%; MIC [23]: > 128 µg/mL; MBC [29]: > 128 µg/mL |
| CCOC(=O)/C=C/[N+](CC)(CC)CC.O=[N+]([O-])c1ccc(/N=N/[N-]c2ccc([N+](=O)[O-])cc2C(F)(F)F)c(C(F)(F)F)c1 |  |  |  |  |  |  |  |  |  |  | Soluble |  |  |  | Stable |  | Stable |  |  | Stable |  |
| CC[N+](/C=C/C(=O)OC)(CC)CC.O=[N+]([O-])c1ccc(/N=N/[N-]c2ccc([N+](=O)[O-])cc2C(F)(F)F)c(C(F)(F)F)c1 |  |  |  |  |  |  |  |  |  |  | Soluble |  |  |  | Stable |  | Stable |  |  | Stable |  |
| CCN(CC)CC.O=[N+]([O-])c1ccc(/N=N/Nc2ccc([N+](=O)[O-])cc2C(F)(F)F)c(C(F)(F)F)c1 |  |  |  |  |  |  |  |  |  |  | Soluble |  |  |  | Stable |  | Stable |  |  | Stable |  |
| CC1(C)S[C@@H]2[C@H](NC(=O)[C@H](N)c3ccc(O)cc3)C(=O)N2[C@H]1C(=O)O [AMOXICILLIN] |  |  |  |  |  |  |  |  |  |  |  |  |  |  |  |  |  |  |  |  | MIC [30]: 8 to 16 µg/mL (≈ 21.9 to 43.8 µM) |
